Tests used:
B-cell lymphomas = conditions: phase I clinical trial; cited from earlier work
lymphoma cell lines = assay: Synergy in cell viability assay by excess over bliss; type: cell-based; conditions: for synergy in combination with romidepsin: EZH2 inhibitor combined with romidepsin (Supplementary Fig S3)
SU-DHL-10 = assay: Cell viability assay, single agent IC50; type: cell-based; conditions: Homo sapiens, SU-DHL10, 72 h, read-out: in vitro IC50 of romidepsin in SU-DHL-10
[1] = mouse, in vivo; for median Cmax: ip
[2] = prior work, combination therapy alisertib + romidepsin; cited from earlier work
H3K27 = H3K27 acetylation/methylation in HEK 293T cells; type: cell-based; conditions: single agent exposure
In short: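 HEK293 cells were transfected in OPTI-MEM with a human HDAC2 shRNA or scramble plasmid using Lipofectamine 3000. They were puromycin-selected and monitored for GFP by flow cytometry and fluorescence microscopy until a stable line formed. The stable HDAC2-knockdown or scramble cells were then exposed to an EZH2 inhibitor test compound, and H3K27 methylation status was assessed.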

Structure (SMILES) | synergy in combination with romidepsin (lymphoma cell lines) | Cmax translated to molar concentration [1] [nM] | median Cmax [1] [ng/mL] | other results
CCN(c1cc(-c2ccc(CN3CCOCC3)cc2)cc(C(=O)NCc2c(C)cc(C)[nH]c2=O)c1C)C1CCOCC1 [tazemetostat] |  |  |  | overall response rate (B-cell lymphomas): 38%
COc1cc(C)[nH]c(=O)c1CNC(=O)c1c(C)n([C@H](C)C2CCN(CC(F)(F)F)CC2)c2ccccc12 [CPI-1205] | demonstrated synergy |  |  | 
C/C=C1\NC(=O)[C@H]2CSSCC/C=C/[C@H](CC(=O)N[C@H](C(C)C)C(=O)N2)OC(=O)[C@H](C(C)C)NC1=O [romidepsin] |  | 180 | 98.24 ± 62.50 | IC50 (SU-DHL-10): 2.59 nM; intratumor levels after combination of alisertib and romidepsin [2]: below the level of detection
CC[C@H](C)n1cc(C)c2c(C(=O)NCc3c(C)cc(C)[nH]c3=O)cc(-c3ccc(N4CCNCC4)nc3)cc21 [GSK126] |  | 3150 | 1657.5 ± 413.6 | serum AUC0-last [1]: 2828.57 ng·h/mL; status of acetylation or methylation of H3K27 (H3K27): did not significantly change
CCN(c1cc(C#CCN2CCOCC2)cc(C(=O)NCc2c(C)cc(C)[nH]c2=O)c1C)[C@H]1CC[C@H](N(C)CCOC)CC1 [EPZ011989] | demonstrated synergy |  |  | 
Nc1ccc(-c2cccs2)cc1NC(=O)c1ccc2nc(N3CCNCC3)ccc2c1 [ACY957] |  |  |  | synergy in combination with GSK126 (EOB) (lymphoma cell lines; ACY957 combined with GSK126, 4 GC-DLBCL cell lines): synergistic
